Results as given in ChEMBL document CHEMBL1156574, “Synthesis and biological properties of benzothiazole, benzoxazole, and chromen-4-one analogues of the potent antitumor agent 2-(3,4-dimethoxyphenyl)-5-fluorobenzothiazole (PMX 610, NSC 721648)” (J Med Chem, 2008).
Calls of active or inactive are those of the source. No cut-off for these calls is given here.

Legend:
MCF7 [1] = assay: Antiproliferative activity against estrogen receptor positive human MCF7 cells after 72 hrs by MTT assay; type: functional; conditions: MCF7, 72 h
Method in brief: (§1)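 Growth inhibition was tested in triplicate in breast lines MCF-7 (ER +ve) and MDA 468 (ER −ve). Values are means of three independent experiments, reported as GI50.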

[2] = Antiproliferative activity against estrogen receptor deficient human MDA468 cells after 72 hrs by MTT assay; type: functional; conditions: MDA-MB-468, 72 h; method in brief: as §1
[3] = Cell cycle arrest in estrogen receptor deficient human MDA468 cells assessed as accumulation at G2/M phase at 0.1 uM after 24 hrs by flow cytometry; type: functional, cell-based; conditions: MDA-MB-468
Method in brief: (§2)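 MDA 468 breast cells were left untreated or exposed for 24–72 h. Cellular DNA content was measured by flow cytometry, with 10 000 events per sample. Percentages in pre-G1, G1, S and G2/M were taken from the DNA histograms and compared with the nontreated control. Independent analyses were run ≥3 times.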

[4] = Cell cycle arrest in estrogen receptor deficient human MDA468 cells assessed as accumulation at G2/M phase at 1 uM after 24 hrs by flow cytometry; type: functional, cell-based; conditions: MDA-MB-468; method in brief: as §2
MDA-MB-468 = assay: Induction of apoptosis in estrogen receptor deficient human MDA468 cells assessed as accumulation at preG1 phase at 1 uM after 24 hrs by flow cytometry; type: functional, cell-based; method in brief: as §2
[5] = Cell cycle arrest in estrogen receptor deficient human MDA468 cells assessed as accumulation at S phase at 1 uM after 24 hrs by flow cytometry; type: functional, cell-based; conditions: MDA-MB-468; method in brief: as §2
[6] = Cell cycle arrest in estrogen receptor deficient human MDA468 cells assessed as accumulation at G2/M phase at 0.1 uM after 48 hrs by flow cytometry; type: functional, cell-based; conditions: MDA-MB-468; method in brief: as §2
MCF7 [7] = assay: Antiproliferative activity against human estrogen receptor positive MCF7 cells after 72 hrs by MTT assay in presence of aryl hydrocarbon receptor antagonist alpha-naphthoflavone; type: functional; conditions: MCF7, 72 h
[8] = Cell cycle arrest in estrogen receptor deficient human MDA468 cells assessed as accumulation at G2/M phase at 0.1 uM after 72 hrs by flow cytometry; type: functional, cell-based; conditions: MDA-MB-468; method in brief: as §2
[9] = Antiproliferative activity against estrogen receptor deficient human MDA468 cells after 72 hrs by MTT assay in presence of aryl hydrocarbon receptor antagonist alpha-naphthoflavone; type: functional; conditions: MDA-MB-468, 72 h
[10] = target: T1, Aryl hydrocarbon receptor (Rattus norvegicus, UniProt P41738); assay: Displacement of [3H]tetrachlorodibenzo-p-dioxin from aryl hydrocarbon receptor in CRL:WI rat liver cytosol
T1 sequence (P41738 whole entry): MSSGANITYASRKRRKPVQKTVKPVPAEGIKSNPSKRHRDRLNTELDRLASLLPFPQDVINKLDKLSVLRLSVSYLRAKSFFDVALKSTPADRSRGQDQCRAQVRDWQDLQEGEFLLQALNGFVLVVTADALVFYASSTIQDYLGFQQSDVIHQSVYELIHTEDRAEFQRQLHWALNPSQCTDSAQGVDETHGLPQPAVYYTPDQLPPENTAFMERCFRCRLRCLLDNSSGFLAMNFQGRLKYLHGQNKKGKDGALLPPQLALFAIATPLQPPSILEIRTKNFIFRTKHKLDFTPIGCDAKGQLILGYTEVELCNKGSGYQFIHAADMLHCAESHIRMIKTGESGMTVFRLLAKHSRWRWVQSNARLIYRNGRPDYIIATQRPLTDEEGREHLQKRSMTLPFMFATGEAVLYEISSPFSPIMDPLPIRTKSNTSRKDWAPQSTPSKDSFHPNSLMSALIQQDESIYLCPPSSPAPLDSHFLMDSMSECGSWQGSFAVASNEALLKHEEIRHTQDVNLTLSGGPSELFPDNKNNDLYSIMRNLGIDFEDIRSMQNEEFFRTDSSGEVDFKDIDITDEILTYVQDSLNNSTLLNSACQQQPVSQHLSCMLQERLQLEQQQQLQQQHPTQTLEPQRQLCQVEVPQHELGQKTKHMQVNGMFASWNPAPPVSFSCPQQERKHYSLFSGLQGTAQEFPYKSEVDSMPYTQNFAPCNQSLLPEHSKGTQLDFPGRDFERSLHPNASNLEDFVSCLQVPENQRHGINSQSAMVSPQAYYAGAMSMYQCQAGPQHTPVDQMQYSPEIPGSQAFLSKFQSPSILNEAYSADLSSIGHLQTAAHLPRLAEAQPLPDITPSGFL
Method in brief: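 Aryl hydrocarbon receptor binding was measured in CRL:WI rat liver cytosol by displacement of [3H]tetrachlorodibenzo-p-dioxin. IC50 was determined, and Ki was also reported.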

SMILES	GI50 (MCF7 [1])	GI50 [2]	also measured
COc1cc(OC)cc(-c2nc3cc(F)ccc3o2)c1	45.4 µM	0.79 µM	
COc1cc(-c2nc3cc(F)ccc3o2)cc(OC)c1OC	16 µM	2.58 µM	
Fc1ccc2nc(-c3ccc4c(c3)OCO4)oc2c1	19.2 µM	6.77 µM	
COc1cc(-c2nc3ccc(F)cc3o2)cc(OC)c1OC	1.09 µM	0.037 µM	
COc1ccc(-c2nc3ccc(F)cc3o2)cc1	41 µM	9.55 µM	
COc1cc(OC)cc(-c2nc3ccc(F)cc3o2)c1	3.72 µM	0.46 µM	
CCOc1ccc2nc(-c3ccc(O)cc3)sc2c1	> 100 µM	> 100 µM	
COc1ccc(-c2nc3ccc(F)cc3o2)cc1OC	3.53 µM	0.017 µM	
COc1cccc(-c2nc3ccc(F)cc3o2)c1	35.1 µM	2.02 µM	
Oc1ccc(-c2nc3ccc(F)cc3s2)cc1	54 µM	0.5 µM	
COc1ccc(-c2nc3cc(F)ccc3o2)c(OC)c1	2.16 µM	0.54 µM	
COc1ccc(-c2cc(=O)c3cc(F)ccc3o2)cc1OC	83.4 µM	20.6 µM	
Oc1cccc(-c2nc3cc(F)ccc3s2)c1	0.57 µM	0.2 µM	
CS(=O)(=O)c1ccc2nc(-c3ccc(O)cc3)sc2c1	62.3 µM	42.2 µM	
COc1ccc(-c2nc3cc(F)ccc3[nH]2)cc1OC	85.7 µM	94.4 µM	Activity [3]: inactive; Activity [5]: inactive

The next lines start with results.

GI50 (MCF7 [1])	SMILES	GI50 [2]	also measured
90.7 µM	COc1cccc(OC)c1-c1nc2ccc(F)cc2o1	98.6 µM	
4.16 µM	Oc1ccc(-c2nc3ccc(Br)cc3s2)cc1	0.28 µM	
0.36 µM	COc1ccccc1-c1nc2cc(F)ccc2o1	0.27 µM	
0.83 µM	COc1ccc(-c2nc3cc(F)ccc3o2)cc1OC	0.33 µM	Activity [3]: inactive; Activity [4]: Active; Activity (MDA-MB-468): Active; Activity [5]: Active
0.82 µM	COc1ccccc1-c1nc2ccc(F)cc2o1	1.19 µM	
13.8 µM	Oc1ccc(-c2nc3cc(C(F)(F)F)ccc3s2)cc1	0.1 µM	
> 100 µM	CCc1ccc2nc(-c3ccc(O)cc3)sc2c1	> 100 µM	
69.9 µM	COc1ccc(-c2nc3ccc(F)cc3o2)c(OC)c1	3.29 µM	
< 0.0001 µM	COc1ccc(-c2nc3cc(F)ccc3s2)cc1OC	< 0.0001 µM	Activity [6]: Active; Activity [3]: Active; GI50 (MCF7 [7]): 0.514 µM; Activity [8]: Active; GI50 [9]: 0.27 µM; IC50 [10]: 0.025 µM; Ki [10]: 0.0068 µM
58.1 µM	COc1cccc(OC)c1-c1nc2cc(F)ccc2o1	22 µM	
0.4 µM	Oc1ccc(-c2nc3cc(F)ccc3s2)cc1	0.21 µM	
61.4 µM	Fc1ccc2oc(-c3ccc4c(c3)OCO4)nc2c1	14.5 µM	
27.9 µM	COc1ccc(-c2cc(=O)c3ccc(F)cc3o2)cc1OC	0.45 µM	
45.8 µM	COc1ccc2nc(-c3ccc(O)cc3)sc2c1	9.67 µM	
26.5 µM	Oc1ccc(-c2nc3ccc(Cl)cc3s2)cc1	0.28 µM	
39.5 µM	COc1cccc(-c2nc3cc(F)ccc3o2)c1	0.87 µM	
22.7 µM	COc1ccc(-c2nc3cc(F)ccc3o2)cc1	0.76 µM	
